ChEMBL document CHEMBL1123819, “Synthesis and antifungal activity of a series of novel 1,2-disubstituted propenones” (1987)
Converted amounts (≈) assume the structure as drawn.

Columns and labels:
Type in all cases: functional
[1] = test system: Aspergillus fumigatus; experiment: Antifungal activity against Aspergillus fumigatus was determined in vitro
In short: (§1)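 Broth microdilution in Sabouraud's glucose broth; MIC read as the fungistatic end point. Final inocula were 1 × 10^5 cells/mL for the yeast and 1 × 10^5 conidia/mL for the mould and the dermatophyte.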

[2] = test system: Candida albicans; experiment: (§2) Antifungal activity against Candida albicans was determined in vitro; in short: as §1
[3] = test system: Trichophyton benhamiae; experiment: Antifungal activity against Trichophyton asteroides was determined in vitro; in short: as §1
[4] = test system: Candida albicans; experiment: as §2; remark: listed apart in the source
In short: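 MIC by broth microdilution in microtiter plates. Final inoculum 1 × 10^5 yeast cells per mL of Sabouraud's glucose broth. Fungistatic activity was assessed.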

Row | MIC [1] [µg/mL] | MIC [2] [µg/mL] | MIC [3] [µg/mL] | Compound | MIC [4] [µg/mL]
1 | > 100 | > 100 | 12.5 (≈ 35.3 µM) | O=C(/C(=C/c1ccc(F)cc1)n1ccccc1=O)c1ccc(Cl)cc1 | 
2 | 6.3 (≈ 20.3 µM) | 0.8 (≈ 2.57 µM) | 1.6 (≈ 5.15 µM) | C=C(C(=O)c1ccc(Cl)cc1)n1ncc2ccccc2c1=O | 
3 | 25 (≈ 85 µM) | 0.8 (≈ 2.72 µM) | 0.8 (≈ 2.72 µM) | C=C(C(=O)c1ccc(Cl)cc1Cl)n1ccccc1=O | 
4 | 6.3 (≈ 33.3 µM) | 0.8 (≈ 4.23 µM) | 3.1 (≈ 16.4 µM) | C=C(C(=O)c1ccco1)n1cncn1 | 
5 | > 100 | 3.1 (≈ 12.1 µM) | 1.6 (≈ 6.27 µM) | C=C(C(=O)c1ccccc1OC)n1ccccc1=O | 
6 | 12.5 (≈ 55.9 µM) | 12.5 (≈ 55.9 µM) | 6.3 (≈ 28.2 µM) | C=C(CN(C)C)C(=O)c1ccc(Cl)cc1 | 
7 | 1.6 (≈ 5.17 µM) | 3.1 (≈ 10 µM) | 0.2 (≈ 0.646 µM) | C=C(C(=O)c1ccc(Cl)cc1)n1c(=O)ccc2ccccc21 | 
8 | 12.5 (≈ 43.4 µM) | 6.3 (≈ 21.8 µM) | 0.8 (≈ 2.77 µM) | C=C(Cn1cccn1)C(=O)c1ccc(-c2ccccc2)cc1 | 
9 | 3.1 (≈ 11.3 µM) | 0.8 (≈ 2.92 µM) | 0.8 (≈ 2.92 µM) | C=C(C(=O)c1ccc(Cl)cc1)n1cc(C)ccc1=O | 
10 | 100 (≈ 383 µM) | 3.1 (≈ 11.9 µM) | 3.1 (≈ 11.9 µM) | COCC(C(=O)c1ccc(OC)cc1)n1cncn1 (stereo unspecified) | 
11 | 6.3 (≈ 21.7 µM) | 6.3 (≈ 21.7 µM) | 3.1 (≈ 10.7 µM) | C=C(C(=O)c1ccc(Cl)cc1)N1C(=O)C=NC(=O)C1C (stereo unspecified) | 
12 | 12.5 (≈ 42.4 µM) | 3.1 (≈ 10.5 µM) | 0.4 (≈ 1.36 µM) | C=C(C(=O)c1ccc(F)cc1)c1ccc(Cl)cc1Cl | 
13 | 100 (≈ 371 µM) | 25 (≈ 92.8 µM) | 6.3 (≈ 23.4 µM) | C=C(Cn1ccccc1=O)C(=O)c1ccc(OC)cc1 | 
14 | 6.3 (≈ 27 µM) | 0.2 (≈ 0.856 µM) | 1.6 (≈ 6.85 µM) | C=C(C(=O)c1ccc(Cl)cc1)n1cncn1 | 
15 | 25 (≈ 111 µM) | 1.6 (≈ 7.14 µM) | 6.3 (≈ 28.1 µM) | C=C(C(=O)c1ccc(C#N)cc1)n1cncn1 | 
16 | 50 (≈ 177 µM) | 3.1 (≈ 10.9 µM) | 3.1 (≈ 10.9 µM) | C=C(C(=O)c1ccc(C(=O)OC)cc1)n1ccccc1=O | 
17 | 25 (≈ 182 µM) | 12.5 (≈ 91.1 µM) | 3.1 (≈ 22.6 µM) | C=C(C(C)=O)n1cncn1 | 
18 | 12.5 (≈ 54.5 µM) | 0.8 (≈ 3.49 µM) | 0.8 (≈ 3.49 µM) | C=C(C(=O)c1ccc(OC)cc1)n1cncn1 | 
19 | 3.1 (≈ 12.5 µM) | 3.1 (≈ 12.5 µM) | 0.1 (≈ 0.402 µM) | C=C(C(=O)c1cccs1)c1ccc(Cl)cc1 | 
20 | 6.3 (≈ 30.7 µM) | 0.4 (≈ 1.95 µM) | 1.6 (≈ 7.8 µM) | C=C(C(=O)c1cccs1)n1cncn1 | 
21 | > 100 | > 100 | > 100 | CC(C(=O)c1ccc(Cl)cc1)n1ccccc1=O (stereo unspecified) | 

Row | MIC [1] [µg/mL] | MIC [2] [µg/mL] | MIC [3] [µg/mL] | Compound | MIC [4] [µg/mL]
22 | 25 (≈ 93.6 µM) | 0.8 (≈ 2.99 µM) | 1.6 (≈ 5.99 µM) | C=C(C(=O)c1ccc(Cl)cc1Cl)n1cccn1 | 
23 | 1.6 (≈ 5.12 µM) | 1.6 (≈ 5.12 µM) | 0.4 (≈ 1.28 µM) | C=C(C(=O)c1ccc(Cl)cc1)n1c(=O)n(C)c2ccccc21 | 
24 | 3.1 (≈ 11.3 µM) | 0.4 (≈ 1.45 µM) | 0.2 (≈ 0.726 µM) | C=C(C(=O)c1ccc(-c2ccccc2)cc1)n1cncn1 | 
25 | > 100 | 12.5 (≈ 51.4 µM) | 6.3 (≈ 25.9 µM) | C=C(Cn1cncn1)C(=O)c1ccc(OC)cc1 | 
26 | 6.3 (≈ 35.2 µM) | 0.4 (≈ 2.23 µM) | 6.3 (≈ 35.2 µM) | C=C(C(=O)C(C)(C)C)n1cncn1 | 
27 | 6.3 (≈ 19.2 µM) | 0.8 (≈ 2.43 µM) | 0.8 (≈ 2.43 µM) | O=C(c1ccc(Cl)cc1)C(CO)n1cnc2ccccc2c1=O (stereo unspecified) | 
28 | 100 (≈ 309 µM) | 25 (≈ 77.2 µM) | 3.1 (≈ 9.57 µM) | C=C(Cn1c(=O)ccc2ccccc21)C(=O)c1ccc(Cl)cc1 | 
29 | 25 (≈ 91.3 µM) | 1.6 (≈ 5.85 µM) | 0.8 (≈ 2.92 µM) | C=C(Cn1ccccc1=O)C(=O)c1ccc(Cl)cc1 | 
30 | > 100 | > 100 | > 100 | C=C(C(=O)N1CCOCC1)c1ccc(Cl)cc1Cl | 
31 | 6.3 (≈ 20.6 µM) | 1.6 (≈ 5.22 µM) | 0.4 (≈ 1.31 µM) | C=C(C(=O)c1ccc(OC)cc1)n1cnc2ccccc2c1=O | 
32 | 1.6 (≈ 7.47 µM) | 1.6 (≈ 7.47 µM) | 0.2 (≈ 0.933 µM) | C=C(C(=O)c1cccs1)c1ccccc1 | 
33 | > 100 | > 100 | 25 (≈ 86.9 µM) | CC/C=C(\C(=O)c1ccc(Cl)cc1)n1ccccc1=O | 
34 | 3.1 (≈ 11.9 µM) | 0.4 (≈ 1.53 µM) | 1.6 (≈ 6.14 µM) | C=C(C(=O)c1ccc(Cl)cc1)n1cnccc1=O | 
35 | 3.1 (≈ 9.76 µM) | 0.8 (≈ 2.52 µM) | 0.8 (≈ 2.52 µM) | C=C(C(=O)c1ccc(Cl)cc1)n1cc(C(=O)OC)ccc1=O | 
36 | > 100 | 6.3 (≈ 18.2 µM) | 0.4 (≈ 1.16 µM) | C=C(C(=O)c1ccc(Cl)cc1Cl)c1ccc(Cl)cc1Cl | 
37 | 100 (≈ 438 µM) | > 100 | 6.3 (≈ 27.6 µM) | C=C(Cc1ccccc1)C(=O)c1cccs1 | 
38 | 12.5 (≈ 43.2 µM) | 1.6 (≈ 5.53 µM) | 0.4 (≈ 1.38 µM) | C=C(Cn1cncn1)C(=O)c1ccc(-c2ccccc2)cc1 | 
39 | 2.5 (≈ 9.63 µM) | 1.6 (≈ 6.16 µM) | 0.8 (≈ 3.08 µM) | C=C(C(=O)c1ccc(Cl)cc1)n1ccccc1=O | 
40 | 12.5 (≈ 50.5 µM) | 0.4 (≈ 1.61 µM) | 1.6 (≈ 6.46 µM) | C=C(Cn1cncn1)C(=O)c1ccc(Cl)cc1 | 
41 | 50 (≈ 222 µM) | 6.3 (≈ 28 µM) | 1.6 (≈ 7.1 µM) | C=C(C(=O)c1ccccc1)n1ccccc1=O | 
42 | 50 (≈ 159 µM) | 6.3 (≈ 20 µM) | 0.8 (≈ 2.54 µM) | C=C(Cn1ccccc1=O)C(=O)c1ccc(-c2ccccc2)cc1 | 

Row | MIC [1] [µg/mL] | MIC [2] [µg/mL] | MIC [3] [µg/mL] | Compound | MIC [4] [µg/mL]
43 | 12.5 (≈ 41.5 µM) | 0.8 (≈ 2.65 µM) | 0.4 (≈ 1.33 µM) | C=C(C(=O)c1ccc(-c2ccccc2)cc1)n1ccccc1=O | 
44 | 3.1 (≈ 10.5 µM) | 0.8 (≈ 2.72 µM) | 0.8 (≈ 2.72 µM) | C=C(C(=O)c1ccc(Cl)cc1)n1cc(Cl)ccc1=O | 
45 | > 100 | 50 (≈ 244 µM) | 6.3 (≈ 30.7 µM) | C=C(C(=O)C(C)(C)C)n1ccccc1=O | 
46 | 50 (≈ 204 µM) | 50 (≈ 204 µM) | 6.3 (≈ 25.7 µM) | C=C(Cn1ccccc1=O)C(=O)c1ccsc1 | 
47 | 0.4 (≈ 1.29 µM) | 0.1 (≈ 0.322 µM) | 0.1 (≈ 0.322 µM) | C=C(C(=O)c1ccc(Cl)cc1)n1cnc2ccccc2c1=O | 
48 | > 100 | > 100 | 25 (≈ 70.9 µM) | C=C(C(=O)c1ccc(-c2ccccc2)cc1)n1cnc2ccccc2c1=O | 
49 | 6.3 (≈ 29.5 µM) | 0.2 (≈ 0.938 µM) | 0.8 (≈ 3.75 µM) | C=C(C(=O)c1ccc(C)cc1)n1cncn1 | 
50 | 25 (≈ 184 µM) | 25 (≈ 184 µM) | 1.6 (≈ 11.8 µM) | C=C(C)C(=O)c1ccco1 | 
51 | 6.3 (≈ 19.4 µM) | 3.1 (≈ 9.55 µM) | 3.1 (≈ 9.55 µM) | C=C(Cn1cnc2ccccc2c1=O)C(=O)c1ccc(Cl)cc1 | 
52 | > 100 | > 100 | > 100 | C=C(C(=O)Nc1ccc(Cl)cc1)c1ccc(Cl)cc1Cl | 
53 | 100 (≈ 404 µM) | 3.1 (≈ 12.5 µM) | 3.1 (≈ 12.5 µM) | COc1ccc(C(=O)C(CO)n2cncn2)cc1 (stereo unspecified) | 
54 | 6.3 (≈ 29 µM) | 0.4 (≈ 1.84 µM) | 0.8 (≈ 3.68 µM) | C=C(C(=O)c1ccc(F)cc1)n1cncn1 | 
55 | > 100 | 12.5 (≈ 45.2 µM) | 12.5 (≈ 45.2 µM) | C=C(C(=O)c1ccc(Cl)cc1)N1CC(=O)N=CC1=O | 
56 | 25 (≈ 96.3 µM) | 6.3 (≈ 24.3 µM) | 3.1 (≈ 11.9 µM) | C=C(C(=O)c1ccccc1)n1cc(Cl)ccc1=O | 
57 | 12.5 (≈ 41.8 µM) | 6.3 (≈ 21.1 µM) | 3.1 (≈ 10.4 µM) | C=C(C(=O)c1ccc(Cl)cc1)n1c(O)nc2ccccc21 | 
58 | 100 (≈ 456 µM) | 12.5 (≈ 57 µM) | 6.3 (≈ 28.7 µM) | C=C(Cn1cncn1)C(=O)c1ccsc1 | 
59 | 1.6 (≈ 4.64 µM) | 1.6 (≈ 4.64 µM) | 0.1 (≈ 0.29 µM) | Clc1ccccc1C(c1ccccc1)(c1ccccc1)n1ccnc1 [CLOTRIMAZOLE] | 
60 | 3.1 (≈ 8.12 µM) | 3.1 (≈ 8.12 µM) | 0.1 (≈ 0.262 µM) | Clc1ccc(COC(Cn2ccnc2)c2ccc(Cl)cc2Cl)cc1 (stereo unspecified) [ECONAZOLE] | 
61 | 6.3 (≈ 15.1 µM) | 3.1 (≈ 7.45 µM) | 0.1 (≈ 0.24 µM) | Clc1ccc(COC(Cn2ccnc2)c2ccc(Cl)cc2Cl)c(Cl)c1 (stereo unspecified) [MICONAZOLE] | 

Row | Compound | MIC [1] [µg/mL] | MIC [2] [µg/mL] | MIC [3] [µg/mL] | MIC [4] [µg/mL]
62 | C=C(c1ccccc1OCc1cccc(Cl)c1)n1ccnc1 [CROCONAZOLE] | 3.1 (≈ 9.97 µM) |  | 0.1 (≈ 0.322 µM) | 3.1 (≈ 9.97 µM)
